Assay results as given in publication PMC5987874 (The Journal of General Physiology, 2018).
Substitutions are numbered along the chain they refer to. Read-outs that look alike come from different tables or passages of the source.

How the values were obtained:
human Hv1 H140A-H193A [1] = molecular target: T1, human Hv1 H140A-H193A (Homo sapiens, UniProt Q96D96, H140A/H193A); assay: Whole-cell voltage clamp, Zn^2+ modulation of GAQ gating; format: cell-based
T1 sequence (Q96D96 1-273 H140A/H193A): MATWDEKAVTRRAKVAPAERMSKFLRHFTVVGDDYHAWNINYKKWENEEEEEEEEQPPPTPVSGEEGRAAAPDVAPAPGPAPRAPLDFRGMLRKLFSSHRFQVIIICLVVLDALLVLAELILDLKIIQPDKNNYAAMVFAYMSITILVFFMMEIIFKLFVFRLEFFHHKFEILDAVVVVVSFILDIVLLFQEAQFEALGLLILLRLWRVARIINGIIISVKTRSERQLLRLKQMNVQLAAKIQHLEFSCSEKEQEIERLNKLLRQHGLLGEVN
How it was run: (§1)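 Whole-cell patch clamp at ~21°C. Pipette and bath (mM): ~80 TMA-MeSO3, 100 Bis-Tris, 8 HCl, pH 6.5, 310–320 mOsm. ZnCl2 was diluted into bath solution and applied by gravity superfusion, at least 2 min per change. Test step voltage was set per construct from its V0.5. G_STEP = end-of-step current/(V−V_REV). Effect = 1 − G_Zn/G_control, fitted to the Hill equation. IC50 and nH are means ± SEM from separate cells. ΔpIC50 was tested by unpaired t test, P<0.05.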

human Hv1 H140A-D185H = molecular target: T2, human Hv1 H140A-D185H (Homo sapiens, UniProt Q96D96, D185H/H140A); assay: as above; format: cell-based
T2 sequence (Q96D96 1-273 H140A/D185H): T1 sequence (Q96D96 1-273 H140A/H193A) with D185H, A193H
How it was run: as §1

[2] = molecular target: T3, human Hv1 E119H-H140A-D185H-H193A (Homo sapiens, UniProt Q96D96, D185H/E119H/H140A/H193A); assay: as above; format: cell-based
T3 sequence (Q96D96 1-273 E119H/H140A/D185H/H193A): T1 sequence (Q96D96 1-273 H140A/H193A) with E119H, D185H
How it was run: as §1

[3] = molecular target: T4, human Hv1 E153A (E^2.53A) (Homo sapiens, UniProt Q96D96, E153A); assay: as above; format: cell-based
T4 sequence (Q96D96 1-273 E153A): T1 sequence (Q96D96 1-273 H140A/H193A) with A140H, E153A, A193H
How it was run: as §1

human Hv1 D112H = molecular target: T5, human Hv1 D112H (Homo sapiens, UniProt Q96D96, D112H); assay: Whole-cell voltage clamp, Zn^2+ modulation of GAQ gating; format: cell-based
T5 sequence (Q96D96 1-273 D112H): T1 sequence (Q96D96 1-273 H140A/H193A) with D112H, A140H, A193H
How it was run: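 Zn2+ effect was read from tail current, not end-of-step current. Whole-cell recording at ~21°C with pH 6.5 pipette and bath solutions (mM: ~80 TMA-MeSO3, 100 Bis-Tris, 8 HCl). ZnCl2 was diluted in bath solution and gravity-superfused, at least 2 min per change. Concentration–response was fitted to the Hill equation, with IC50 values from separate cells. ΔpIC50 was compared by unpaired Student's t test, P<0.05.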

[4] = molecular target: human Hv1 H140A-D185H-H193A-R205H (Homo sapiens, UniProt Q96D96, D185H/H140A/H193A/R205H); assay: Whole-cell voltage clamp, Zn^2+ modulation of GAQ gating; format: cell-based
How it was run: as §1

human Hv1 H140A-H193A [5] = molecular target: T1, human Hv1 H140A-H193A; settings: double mutant; ref Ramsey et al., 2006; cited from earlier work
[6] = VSTEP 120 mV, calculated as log (IC50)

Chain of human Hv1 H140A-D185H-H193A-R205H (Q96D96 whole entry H140A/D185H/H193A/R205H): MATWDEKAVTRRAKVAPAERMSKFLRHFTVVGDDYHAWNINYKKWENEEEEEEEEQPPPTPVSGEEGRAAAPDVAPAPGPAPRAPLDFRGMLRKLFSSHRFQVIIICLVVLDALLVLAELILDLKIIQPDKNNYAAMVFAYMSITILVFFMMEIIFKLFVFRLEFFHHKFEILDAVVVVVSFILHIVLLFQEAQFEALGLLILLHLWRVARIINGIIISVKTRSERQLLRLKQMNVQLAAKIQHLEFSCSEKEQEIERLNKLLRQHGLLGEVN

nH, fit of the mean data to a Hill function (human Hv1 H140A-H193A [1]; Fig. 2C): 1.5 | Mean ΔpIC50 = (pIC50_1 - pIC50_2) (human Hv1 H140A-H193A [1]; H140A-H193A vs H140A): −1.65 | Mean ΔpIC50 = (pIC50_1 - pIC50_2) (human Hv1 H140A-H193A [1]; H140A-H193A vs H193A): −1.30 | Mean ΔpIC50 = (pIC50_1 - pIC50_2) (human Hv1 H140A-H193A [1]; H140A-H193A vs WT): −2.68 | Hill value (human Hv1 H140A-H193A [1]; VSTEP 100 mV): 1.57 | IC50 (human Hv1 H140A-H193A [1]; VSTEP 100 mV): 1700 ± 300 µM | pIC50 (human Hv1 H140A-H193A [1]; VSTEP 100 mV, calculated as log (IC50)): −2.76 | IC50 (human Hv1 H140A-H193A [1]; read-out: IC50, fit of the mean data to a Hill function, Fig. 2C): 1740 µM | nH, fit of the mean data to a Hill function (human Hv1 H140A-D185H; Fig. 4D): 0.6 | Mean ΔpIC50 = (pIC50_1 - pIC50_2) (human Hv1 H140A-D185H; H140A-D185H vs D185H): −0.42 | Mean ΔpIC50 = (pIC50_1 - pIC50_2) (human Hv1 H140A-D185H; H140A-D185H vs H140A): 0.54 | Hill value (human Hv1 H140A-D185H; VSTEP 120 mV): 0.81 | pIC50 (human Hv1 H140A-D185H; [6]): −4.96 | IC50 (human Hv1 H140A-D185H; read-out: IC50, fit of the mean data to a Hill function, Fig. 4D): 18 µM | Mean ΔpIC50 = (pIC50_1 - pIC50_2) ([2]; E119H-H140A-D185H-H193A vs E119H-H140A-H193A): −0.25 | Mean ΔpIC50 = (pIC50_1 - pIC50_2) ([2]; E119H-H140A-D185H-H193A vs H140A-D185H-H193A): 1.75 | Hill value ([2]; VSTEP 120 mV): 0.72 | pIC50 [2, 6]: −4.90 | Mean ΔpIC50 = (pIC50_1 - pIC50_2) ([3]; E153A vs WT): −1.29 | Hill value ([3]; VSTEP 40 mV): 0.87 | pIC50 ([3]; VSTEP 40 mV, calculated as log (IC50)): −3.77 | IC50 ([3]; read-out: Mean IC50 @ VSTEP, VSTEP 40 mV, pH 6.5, mean of fits in separate cells): 241 µM | Mean ΔpIC50 = (pIC50_1 - pIC50_2) (human Hv1 D112H; D112H vs WT): −2.1 | Hill value (human Hv1 D112H; VSTEP 130 mV, determined from tail current): 0.56 | pIC50 (human Hv1 D112H; VSTEP 130 mV, determined from tail current, calculated as log (IC50)): −2.96 | IC50 (human Hv1 D112H; read-out: Mean IC50 @ VSTEP, VSTEP 130 mV, pH 6.5, determined from tail current): 1140 µM | Mean ΔpIC50 = (pIC50_1 - pIC50_2) ([4]; H140A-D185H-H193A-R205H vs H140A-D185H-H193A): 0.54 | Mean pIC50 ([4]; Table 2 only, calculated as log (IC50)): −3.68
Compound: [Cl-].[Cl-].[Zn+2] [Zn^2+, ZnCl2]
Zn^2+ sensitivity (human Hv1 H140A-H193A [5]): essentially insensitive to submillimolar
